The chains are these.
B1: tRNA (parent)
chain: GUUCCGUUGGCGUAAUGGUAACGCGUCUCCCUCCUAAGGAGAAGACUGCGGGUUCGAGUCCCGUACGGAACG

Fewer inactive variants are shown than the library holds.

In the series the parent is B1. In words: yeast fitness relative to wild type (ratio to wild type); higher = fitter; tRNA-Arg(CCU), competitive growth, 37 C, YPD. In outline: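 Variants of the tRNA-Arg(CCU) gene, chemically synthesised with a 3% per-site mutation rate at 69 sites, were placed at the native genomic locus in Saccharomyces cerevisiae. The pooled strains were competed in YPD at 37°C for 24 hours in six parallel replicates. Gene amplicons from the start population and from each end population were read by 100-nucleotide paired-end sequencing. Darwinian fitness relative to wild type came from changes in genotype frequencies; genotypes needed ≥ 100 starting reads, and estimates < 0.5 were set to 0.5.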
Consider A14G A20U A40G U54C, for which the yeast fitness was ≤ 0.5.
Consider A14C C27G C60A A65U, for which the yeast fitness was ≤ 0.5.
The value for A14C U16C A40U G51C A69C was 0.639; that for A14C G23C A36U A70U was ≤ 0.5; that for A14C G63A was 0.803.
In the case of A14C G63C, the yeast fitness turned out to be 0.535.
On to A14G A20C C66U, for which the yeast fitness was found to be 0.665.
Regarding A14C C27U C31U C33A C55U, the yeast fitness is ≤ 0.5.
To A14C G25A C33G A36U A45G G52C A70C belongs 0.556; to A14C C30G C46U G48A U54G, ≤ 0.5.
To A14G A43C G50A belongs 0.558; to A14C C22G G52C, ≤ 0.5.
As for A14C C49G U54C G63A, the yeast fitness is ≤ 0.5.
For A14C C33A A37U C62G, the yeast fitness is ≤ 0.5.
In the case of A14C U26A C34A G44A G67C, the yeast fitness was ≤ 0.5.
For A14C G23A C29U U35C C55G, the yeast fitness worked out at 0.627.
On to A14G A40C C55A C66A, for which the yeast fitness is ≤ 0.5.
Consider A14C U19C C34U, for which the yeast fitness was ≤ 0.5.
The value for A14C U19G U32A was ≤ 0.5.
A14C U35A G50A A69U: the yeast fitness was ≤ 0.5.
As to A14G A36G C66U, the yeast fitness amounted to 0.606.
As to A14C C29U G39C U54C, the yeast fitness came to 0.678.
In the case of A14C U19A A45U, the yeast fitness is ≤ 0.5.
For A14C C22G G52C A65U, the yeast fitness is ≤ 0.5.
A14C G25C C27G C34U U35A G38A A70G: the yeast fitness was ≤ 0.5.
Turning to A14C A57U C62U G67A, the yeast fitness is 0.508.
As for A14C G18A C29G A42C, the yeast fitness was ≤ 0.5.
For A14G A43U G50U G68C, the yeast fitness was ≤ 0.5.
To A14C C60A A65U belongs ≤ 0.5; to A14C C62G A70G, 0.632; to A14G A42C U54A, ≤ 0.5.
The value for A14C C30A C33G C46U was ≤ 0.5.
A14C C22U C55U C61G C62G: the yeast fitness was ≤ 0.5.
Regarding A14C U19C A20G G58A, the yeast fitness was ≤ 0.5.
Turning to A14C G18A G44A U59C C66G, the yeast fitness is ≤ 0.5.
To A14C C24A G52A U53A belongs ≤ 0.5.
A14C G51A A69U A70G: the yeast fitness was ≤ 0.5.
Turning to A14C U19A A20C G51A U59C, the yeast fitness is 0.645.
On to A14C C27G C46G A65G, for which the yeast fitness was determined as 0.576.
A14C C27G U35C C46G A65G: the yeast fitness was ≤ 0.5.
Consider A14G A36C A69C, for which the yeast fitness is ≤ 0.5.
Take A14C G25C C27G C34U U35A G38A G56A U59G: the yeast fitness is ≤ 0.5.
For the variant A14G A20U U35C G38A A43C, the yeast fitness amounted to 0.635.
To A14G A20C C22G C29U A69U belongs ≤ 0.5.
With A14C C49G G63C, the yeast fitness was found to be 0.592.
Regarding A14C C49G G63A, the yeast fitness came out at 0.593.
Consider A14C G17U C27U, for which the yeast fitness was 0.647.
For the variant A14C G18A C22G A57U, the yeast fitness is ≤ 0.5.
The value for A14G A40G A43U G50C A69U was ≤ 0.5.
Regarding A14C C27A G39A C55U A70G, the yeast fitness was ≤ 0.5.
With A14G A15U G67U, the yeast fitness was ≤ 0.5.
As for A14C A45C C60G, the yeast fitness was ≤ 0.5.
A14C U19C A43C G44C G48A U59A U64C C66U: the yeast fitness is ≤ 0.5.
A14C C27G A40U A70U: the yeast fitness is ≤ 0.5.
To A14C C27G C30G G38C belongs ≤ 0.5; to A14G A15C G17A A69C A70G, 0.562; to A14C C24U A36G G68C, ≤ 0.5.
To A14G A15G C33G C34U A43C C49G belongs ≤ 0.5; to A14G A36U G58C, ≤ 0.5; to A14C C24U U35C, ≤ 0.5.
Consider A14C U35C A65G, for which the yeast fitness amounted to 0.525.
The value for A14C U19C C27A G41C A42U C66U was 0.582; that for A14G A15U G68U was ≤ 0.5.
Regarding A14G A21U G68C, the yeast fitness is ≤ 0.5.
The value for A14C C30U G41C was 0.589.
In the case of A14C C61U A70C, the yeast fitness was ≤ 0.5.
To A14C U26A C34U C55G G68A belongs ≤ 0.5.
For A14G A21G C27U A45C G48C, the yeast fitness was ≤ 0.5.
Turning to A14C C24G, the yeast fitness stood at 0.579.
Take A14C G44A C66U: the yeast fitness was ≤ 0.5.
The value for A14C C27A C31A A70U was ≤ 0.5; that for A14C C33G G44C U54G G58C was ≤ 0.5; that for A14C C31G C62A G67U was ≤ 0.5.
For the variant A14C C31G, the yeast fitness came to 0.502.
To A14C C31A belongs 0.669; to A14C G68A, 0.712.
To A14C A57G belongs 0.748; to A14C A57U, 0.52; to A14C C29A, 0.596.
Consider A14C U16A G41C G63C A65U, for which the yeast fitness is 0.586.
Consider A14C C24U A40U G44A A70G, for which the yeast fitness is ≤ 0.5.
A14C C24A A40G C49A C61G: the yeast fitness was ≤ 0.5.
As for A14C C29A G50A, the yeast fitness is 0.576.
As for A14C G25C U47A C49U G63C, the yeast fitness came out at 0.561.
Turning to A14G A42G, the yeast fitness is 0.778.
To A14G A42C belongs 0.762; to A14G A15U U35C, ≤ 0.5; to A14G A20C C31U C46G, ≤ 0.5.
The value for A14C C55U C61G C62G was 0.571; that for A14C U47C C55U G68C was ≤ 0.5; that for A14G A40C U59G C60G was ≤ 0.5.
For A14G A37U, the yeast fitness is 0.584.
In the case of A14C C27A U54A A69G, the yeast fitness amounted to 0.647.
On to A14C C29A G48A G50A, for which the yeast fitness was ≤ 0.5.
The value for A14G A15C U53G C60U was ≤ 0.5.
As to A14C U19A G39C, the yeast fitness is ≤ 0.5.
The value for A14G A20U A36U G51C G52C was ≤ 0.5; that for A14G A15C U26C G51C was 0.512.
As for A14C C27A A37G G51C, the yeast fitness was found to be 0.615.
The value for A14C G17C C27U U47G was ≤ 0.5; that for A14G A20U C22G A43G A69C was ≤ 0.5.
To A14G A21C A37G belongs 0.562; to A14G A45G A65U G68C, ≤ 0.5.
Turning to A14G A15G A37G A45U C66U, the yeast fitness was ≤ 0.5.
With A14C C31U A36U A69C, the yeast fitness turned out to be 0.624.
To A14C U64A belongs 0.651; to A14C C60U C62U U64A, ≤ 0.5.
A14C U16C C55U A70G: the yeast fitness is ≤ 0.5.
As for A14C C55A A69C, the yeast fitness was ≤ 0.5.
Take A14C A45U G48A A69U: the yeast fitness was ≤ 0.5.
To A14C C27G A70U belongs 0.54; to A14G A20C A21U U28C, ≤ 0.5; to A14C C27U U47C C60G, 0.641.
In the case of A14G A21U G41C, the yeast fitness was ≤ 0.5.
To A14G A42C G50C C66U belongs ≤ 0.5; to A14C C29G C30A C62A A69C, ≤ 0.5; to A14C G18A, 0.59.
In the case of A14C C31U A70G, the yeast fitness is 0.612.
The value for A14C U19A C49U C62G G63A was ≤ 0.5; that for A14C U28A was 0.618; that for A14C C66G G68C was ≤ 0.5.
Take A14G A21G A70U: the yeast fitness was found to be 0.684.
With A14G A15C C46A, the yeast fitness was determined as 0.578.
The value for A14C G18A C31G C33U A37C A65U was ≤ 0.5.
For A14C C22U G41A C61U C66U, the yeast fitness was ≤ 0.5.
With A14C U26A C34U G50U C55G, the yeast fitness is ≤ 0.5.
On to A14C G23A C34A C49G, for which the yeast fitness was ≤ 0.5.
As for A14C G18A C30U C49A, the yeast fitness is ≤ 0.5.
Turning to A14C A45U, the yeast fitness stood at 0.717.
For the variant A14C A45C, the yeast fitness came out at 0.702.
On to A14C U47A, for which the yeast fitness was 0.701.
Turning to A14G A36G G51C U59G, the yeast fitness was ≤ 0.5.
With A14G A20C A43U C55G, the yeast fitness is ≤ 0.5.
As for A14G A37U C61A, the yeast fitness was ≤ 0.5.
To A14C C30U G68C belongs ≤ 0.5; to A14C G17U C22U C34U, ≤ 0.5.
Turning to A14G A45U A69C, the yeast fitness worked out at 0.748.
To A14G A15C A21G C46A A69U belongs ≤ 0.5; to A14C U32G U64C, 0.532; to A14G A20C A57G, 0.677.
Turning to A14C C30G G68U, the yeast fitness was 0.567.
To A14G A40G belongs 0.856.
The value for A14G A40C was 1; that for A14G A40U was 0.904; that for A14G A21C C30G C55G C66U G67A was ≤ 0.5.
Turning to A14C G25C G48A A69U, the yeast fitness was found to be 0.553.
As to A14C U59A, the yeast fitness turned out to be 0.746.
As to A14C C46A U47G, the yeast fitness is ≤ 0.5.
Turning to A14C U47C A70U, the yeast fitness was 0.614.
Consider A14C G18A A42G G44A C66G, for which the yeast fitness was ≤ 0.5.
With A14G A15U A45U, the yeast fitness was ≤ 0.5.
Take A14G A40C C60U C62G: the yeast fitness was ≤ 0.5.
In the case of A14C C22A C55G, the yeast fitness was ≤ 0.5.
The value for A14G A21G C27U A45C G48C C61G was ≤ 0.5; that for A14C U19C A43C G44C G48A U59A C62U U64A was ≤ 0.5.
As for A14C C62U A69C, the yeast fitness is ≤ 0.5.
For A14G A15U C30G, the yeast fitness was ≤ 0.5.
The value for A14C U35C A57U was ≤ 0.5; that for A14G A36G A43C A65U was ≤ 0.5; that for A14G A37G C55G was ≤ 0.5.
A14C G17A G48C C55U G63U: the yeast fitness was ≤ 0.5.
To A14C A45G C49U belongs 0.549; to A14C C27U C46U G52C, ≤ 0.5.
As for A14C G25C G48A G50A, the yeast fitness is ≤ 0.5.
To A14C A57C G68C belongs ≤ 0.5; to A14G A45G, 0.919.
Consider A14G A45U, for which the yeast fitness stood at 0.746.
